According to ChEMBL document CHEMBL2385063, “Identification of 2-(2-(1-naphthoyl)-8-fluoro-3,4-dihydro-1H-pyrido[4,3-b]indol-5(2H)-yl)acetic acid (setipiprant/ACT-129968), a potent, selective, and orally bioavailable chemoattractant receptor-homologous molecule expressed on Th2 cells (CRTH2) antagonist” (J Med Chem, 2013):
Values after ≈ are worked out from the molar mass of the structure shown. Active and inactive are the calls of the source. The calls are words filed in the database; no cut-off is given here.

Columns and labels:
[1] = Half life in simulated intestinal fluid at 2 uM by LC-MS analysis; type: physicochemical
How it was run: (§1)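 Compounds were incubated in simulated gastric fluid for 1 h or simulated intestinal fluid for 4 h. Unchanged parent was quantified by LC-MS.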

[2] = Solubility of the compound in aqueous buffer at pH 4; type: physicochemical
How it was run: (§2)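 Compound was stirred in water, 60 mM citrate buffer pH 4 or 70 mM phosphate buffer pH 7 at 300 rpm, 25 °C, for 24 h. The mixture was filtered, and the filtrate concentration was measured by HPLC-UV at 250 nm against a calibration curve.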

[3] = molecular target: T1, Prostaglandin D2 receptor 2 (Homo sapiens, UniProt Q9Y5Y4); assay: Antagonist activity at CRTH2 receptor in human eosinophils assessed as inhibition of PGD2-induced cell shape change incubated for 10 mins prior to PGD2 induction measured after 5 mins by FACS flow cytometric analysis in presence of human plasma
T1 sequence (Q9Y5Y4 whole entry): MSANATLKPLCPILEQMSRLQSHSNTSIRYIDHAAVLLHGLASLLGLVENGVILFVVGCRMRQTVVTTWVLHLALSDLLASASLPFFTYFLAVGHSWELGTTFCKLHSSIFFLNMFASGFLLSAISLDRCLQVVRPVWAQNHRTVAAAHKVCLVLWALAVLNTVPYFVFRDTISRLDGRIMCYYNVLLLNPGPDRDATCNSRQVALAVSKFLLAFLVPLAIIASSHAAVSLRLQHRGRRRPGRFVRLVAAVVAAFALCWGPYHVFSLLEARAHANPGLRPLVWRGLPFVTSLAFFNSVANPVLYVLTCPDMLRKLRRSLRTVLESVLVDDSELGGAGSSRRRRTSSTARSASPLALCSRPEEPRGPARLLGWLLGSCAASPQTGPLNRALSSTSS

[4] = molecular target: T2, Prostaglandin G/H synthase 1 (Ovis aries) (UniProt P05979); assay: […] at ovine COX-1 at 10 uM relative to control; design: scale not given: the % may be the effect or the level left
T2 sequence (whole entry): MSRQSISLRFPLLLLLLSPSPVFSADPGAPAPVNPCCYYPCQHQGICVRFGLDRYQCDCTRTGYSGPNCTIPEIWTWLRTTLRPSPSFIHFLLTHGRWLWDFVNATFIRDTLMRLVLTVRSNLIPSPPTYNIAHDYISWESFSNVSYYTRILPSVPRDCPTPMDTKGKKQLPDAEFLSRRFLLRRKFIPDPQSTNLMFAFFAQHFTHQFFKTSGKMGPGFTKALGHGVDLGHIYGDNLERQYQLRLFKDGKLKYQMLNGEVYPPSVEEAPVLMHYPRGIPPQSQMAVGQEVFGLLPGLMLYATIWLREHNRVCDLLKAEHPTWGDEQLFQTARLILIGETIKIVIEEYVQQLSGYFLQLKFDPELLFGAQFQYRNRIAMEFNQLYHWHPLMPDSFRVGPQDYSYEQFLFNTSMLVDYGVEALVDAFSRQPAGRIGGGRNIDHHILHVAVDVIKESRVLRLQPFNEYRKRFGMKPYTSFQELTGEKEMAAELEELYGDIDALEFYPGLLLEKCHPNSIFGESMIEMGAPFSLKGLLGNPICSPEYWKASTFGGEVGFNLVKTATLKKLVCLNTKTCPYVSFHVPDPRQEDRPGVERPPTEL
How it was run: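 Ovine COX-1 activity measured with a commercial kit, following the manufacturer's protocol. Compounds were tested in duplicate at 10 μM final concentration. Activity is expressed as inhibition relative to control.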

[5] = Intrinsic clearance in rat liver microsomes measured per mg of protein at 1 uM by LC/MS-MS analysis; type: ADME, Microsome; conditions: read-out: CLH
Cytochrome P450 3A4 = Cytochrome P450 3A4 (Homo sapiens, UniProt P08684); assay: Inhibition of CYP3A4 in human liver microsomes assessed as midazolam-1'-hydroxylation by LC-MS/MS analysis; type: ADME, Microsome
[6] = Intrinsic clearance in rat hepatocytes measured per 10^6 cells at 1 uM by LC/MS-MS analysis; type: ADME, cell-based, Hepatocyte; conditions: read-out: CLH
[7] = Half life in simulated gastric fluid at 2 uM by LC-MS analysis; type: physicochemical; how it was run: as §1
[8] = Solubility of the compound in aqueous buffer at pH 7; type: physicochemical; how it was run: as §2
[9] = Half life in Wistar rat at 1 mg/kg, iv and 10 mg/kg, po; type: ADME, organism-based; conditions: in vivo
How it was run: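 Male Wistar rats, three animals per experiment, given iv (0.2, 1 or 2 mg/kg) and po (2 or 10 mg/kg) doses as solutions; AUC0-last, plasma clearance, half-life and oral bioavailability derived.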

[10] = Elimination half life in Sprague-Dawley rat plasma at 1 mM by HR-LC-MS analysis; type: ADME, cell-free; conditions: read-out: beta t1/2
[11] = Intrinsic clearance in human liver microsomes measured per mg of protein at 1 uM by LC/MS-MS analysis; type: ADME, Microsome; conditions: read-out: CLH
[12] = molecular target: T3, Prostaglandin D2 receptor 2 (Rattus norvegicus) (UniProt Q6XKD3); assay: Antagonist activity at rat CRTH2 receptor assessed as inhibition of calcium flux by cell-based FLIPR assay; type: functional
T3 sequence (whole entry): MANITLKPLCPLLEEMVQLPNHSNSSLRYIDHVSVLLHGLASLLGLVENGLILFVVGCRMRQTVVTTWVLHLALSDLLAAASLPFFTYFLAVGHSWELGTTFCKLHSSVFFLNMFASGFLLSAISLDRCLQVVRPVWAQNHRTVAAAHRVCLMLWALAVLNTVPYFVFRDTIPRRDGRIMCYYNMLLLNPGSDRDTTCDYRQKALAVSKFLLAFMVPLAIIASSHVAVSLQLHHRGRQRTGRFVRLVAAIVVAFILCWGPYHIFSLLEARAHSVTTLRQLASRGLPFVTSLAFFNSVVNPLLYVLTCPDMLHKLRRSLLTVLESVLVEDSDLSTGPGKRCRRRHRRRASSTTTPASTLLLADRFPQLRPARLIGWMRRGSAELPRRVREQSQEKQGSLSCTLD

Cytochrome P450 2D6 = Cytochrome P450 2D6 (Homo sapiens, UniProt P10635); assay: Inhibition of CYP2D6 in human liver microsomes assessed as dextromethorphan O-demethylation by LC-MS/MS analysis; type: ADME, Microsome
Cytochrome P450 2C9 = Cytochrome P450 2C9 (Homo sapiens, UniProt P11712); assay: Inhibition of CYP2C9 in human liver microsomes assessed as diclofenac 4'-hydroxylation by LC-MS/MS analysis; type: ADME, Microsome
[13] = Elimination half life in human plasma at 1 mM by HR-LC-MS analysis; type: ADME, cell-free; conditions: read-out: beta t1/2
[14] = n-octanol-KH2PO4-Na2HPO4 buffer partition coefficient, log D of the compound at pH 7.4 by shake flask method; type: physicochemical

Sequence of Cytochrome P450 2D6 (P10635 whole entry): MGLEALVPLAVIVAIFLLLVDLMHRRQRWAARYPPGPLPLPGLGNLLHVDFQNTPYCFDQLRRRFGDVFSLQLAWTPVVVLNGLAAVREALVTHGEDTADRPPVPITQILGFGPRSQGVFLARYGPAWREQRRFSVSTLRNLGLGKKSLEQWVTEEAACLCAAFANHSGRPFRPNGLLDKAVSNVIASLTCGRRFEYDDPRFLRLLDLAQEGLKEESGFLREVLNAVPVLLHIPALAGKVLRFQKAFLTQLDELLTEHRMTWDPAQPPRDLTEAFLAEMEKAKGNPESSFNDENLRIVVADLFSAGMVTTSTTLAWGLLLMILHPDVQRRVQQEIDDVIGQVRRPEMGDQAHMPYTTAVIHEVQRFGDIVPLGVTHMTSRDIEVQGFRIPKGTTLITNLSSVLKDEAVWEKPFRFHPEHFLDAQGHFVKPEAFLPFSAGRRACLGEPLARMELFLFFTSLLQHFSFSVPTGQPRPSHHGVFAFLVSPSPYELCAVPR
Sequence of Cytochrome P450 2C9 (P11712 whole entry): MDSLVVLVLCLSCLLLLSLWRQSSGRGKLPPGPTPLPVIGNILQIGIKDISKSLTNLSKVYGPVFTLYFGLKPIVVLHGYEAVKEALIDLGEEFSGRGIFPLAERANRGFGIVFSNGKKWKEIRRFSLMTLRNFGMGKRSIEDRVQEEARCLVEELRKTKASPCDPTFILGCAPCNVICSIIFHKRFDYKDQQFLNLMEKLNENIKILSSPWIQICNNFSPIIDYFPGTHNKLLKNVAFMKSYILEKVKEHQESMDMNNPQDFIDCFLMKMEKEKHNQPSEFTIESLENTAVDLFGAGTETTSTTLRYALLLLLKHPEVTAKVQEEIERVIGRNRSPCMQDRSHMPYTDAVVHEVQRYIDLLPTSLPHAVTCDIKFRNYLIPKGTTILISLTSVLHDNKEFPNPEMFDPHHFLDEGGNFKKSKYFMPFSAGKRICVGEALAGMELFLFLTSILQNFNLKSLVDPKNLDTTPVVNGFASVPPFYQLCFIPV
Sequence of Cytochrome P450 3A4 (P08684 whole entry): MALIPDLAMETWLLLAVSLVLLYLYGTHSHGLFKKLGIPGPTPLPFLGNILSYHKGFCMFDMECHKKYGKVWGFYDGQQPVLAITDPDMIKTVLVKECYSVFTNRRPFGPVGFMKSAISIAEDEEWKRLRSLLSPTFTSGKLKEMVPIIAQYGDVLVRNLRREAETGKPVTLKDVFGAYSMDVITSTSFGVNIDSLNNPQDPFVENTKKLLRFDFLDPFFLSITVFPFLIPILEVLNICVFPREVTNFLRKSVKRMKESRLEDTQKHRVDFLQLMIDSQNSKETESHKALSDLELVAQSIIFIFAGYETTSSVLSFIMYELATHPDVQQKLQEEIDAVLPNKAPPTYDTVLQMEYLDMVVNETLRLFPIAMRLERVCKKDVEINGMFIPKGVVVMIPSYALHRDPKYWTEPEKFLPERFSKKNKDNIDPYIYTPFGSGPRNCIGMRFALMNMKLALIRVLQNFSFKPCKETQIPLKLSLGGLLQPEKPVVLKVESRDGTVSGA

- half-life at 2 µM [1]: > 4 h
- solubility [2]: 0.09 mg/mL (≈ 234 µM)
- IC50 [3]: 1.12 µM
- Activity [4]: < 30%
- microsomal CLint at 1 µM [5]: 36 µL/min/mg
- IC50 (Cytochrome P450 3A4): > 50 µM
- hepatocyte CLint at 1 µM [6]: 1.5 µL/min/1e6 cells
- half-life at 2 µM [7]: > 1 h
- solubility [8]: 0.83 mg/mL (≈ 2160 µM)
- half-life [9]: 5.8 h
- half-life [10]: > 4 h
- microsomal CLint at 1 µM [11]: < 4 µL/min/mg
- inhibition [12]: inactive
- IC50 (Cytochrome P450 2D6): > 50 µM
- IC50 (Cytochrome P450 2C9): 40 µM
- half-life [13]: > 4 h
- logD [14]: 0.2
SMILES: O=C(O)Cn1c2c(c3ccccc31)CN(C(=O)c1cccc3ccccc13)CC2
